In assay [1] the target is T1, 3',5'-cyclic-AMP phosphodiesterase 4D (Homo sapiens, UniProt Q08499). Briefly: Inhibition of human PDE4D2 catalytic domain (86 to 413 amino acids) expressed in Escherichia coli strain BL21 at 10 uM after 15 mins using [3H]-cAMP by liquid scintillation counting. The gist of the method:
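Single-point primary screen of percent inhibition against PDE4D2 at an initial concentration of 10 μM, using [3H]cAMP as substrate and liquid scintillation counting of radioactivity. Enzyme was produced using LB medium. Rolipram served as the reference inhibitor. The method follows the authors' earlier reports.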

The target in assay [2] is T1, 3',5'-cyclic-AMP phosphodiesterase 4D. Briefly: Inhibition of human PDE4D2 catalytic domain (86 to 413 amino acids) expressed in Escherichia coli strain BL21 after 15 mins using [3H]-cAMP by liquid scintillation counting. The gist of the method: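 IC50 determined against PDE4D2 only for compounds that gave more than 50% inhibition in the 10 μM primary screen. Substrate was [3H]cAMP and read-out was liquid scintillation counting. Enzyme was produced using LB medium. Rolipram served as the reference inhibitor. The method otherwise follows the authors' earlier reports.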

Molecules are shown by their SMILES.

We go through 21 compounds from ChEMBL document CHEMBL3352813, “Prostaglandin Derivatives: Nonaromatic Phosphodiesterase-4 Inhibitors from the Soft Coral Sarcophyton ehrenbergi” (J Nat Prod, 2014).

T1 sequence (Q08499 whole entry, the tested form may be a part): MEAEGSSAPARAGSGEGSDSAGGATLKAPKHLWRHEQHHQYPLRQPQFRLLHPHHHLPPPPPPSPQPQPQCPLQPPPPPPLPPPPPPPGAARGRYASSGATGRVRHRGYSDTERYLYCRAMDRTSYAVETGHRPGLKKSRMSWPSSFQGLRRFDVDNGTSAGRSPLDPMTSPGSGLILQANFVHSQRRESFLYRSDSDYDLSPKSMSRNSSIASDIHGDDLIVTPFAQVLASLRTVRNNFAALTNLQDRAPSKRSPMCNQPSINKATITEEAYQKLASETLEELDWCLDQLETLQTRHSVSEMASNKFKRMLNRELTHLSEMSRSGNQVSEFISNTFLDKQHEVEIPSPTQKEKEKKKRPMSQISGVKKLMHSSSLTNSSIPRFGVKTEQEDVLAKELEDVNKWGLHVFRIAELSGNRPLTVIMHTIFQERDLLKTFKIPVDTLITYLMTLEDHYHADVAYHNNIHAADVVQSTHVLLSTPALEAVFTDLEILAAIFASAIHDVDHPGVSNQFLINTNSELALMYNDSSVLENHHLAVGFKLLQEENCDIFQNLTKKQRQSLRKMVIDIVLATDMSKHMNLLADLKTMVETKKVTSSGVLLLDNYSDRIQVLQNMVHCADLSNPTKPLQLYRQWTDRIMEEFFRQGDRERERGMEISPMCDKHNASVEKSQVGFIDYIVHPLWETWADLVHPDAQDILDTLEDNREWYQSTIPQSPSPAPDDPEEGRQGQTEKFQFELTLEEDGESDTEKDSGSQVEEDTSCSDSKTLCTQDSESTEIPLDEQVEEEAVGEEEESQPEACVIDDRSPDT

As for `CCC(=O)CC[C@@H](/C=C/[C@@H]1[C@@H](C/C=C\CCCC(=O)OC)[C@@H](O)C[C@H]1OC(C)=O)OC(C)=O`, the inhibition in assay [1] was 57.2%. Besides, in assay [2], the midpoint of inhibition, the IC50, lay at 12.1 µM.
With `CCCCC[C@@H](/C=C/[C@@H]1[C@@H](/C=C/CCCCC(=O)OC)[C@@H](O)C[C@H]1OC(C)=O)OC(C)=O`, the inhibition in assay [1] amounted to 57.3%. In assay [2], this compound returned an IC50 of 7.2 µM.
Consider `CCC(O)CC[C@H](O)/C=C/[C@@H]1[C@@H](C/C=C\CCCC(=O)O)[C@@H](O)C[C@H]1O` (stereo partly specified), for which the inhibition in assay [1] was -3.93%.
Regarding `CCC(CC[C@H](O)/C=C/[C@@H]1[C@@H](C/C=C\CCCC(=O)OC)[C@@H](O)C[C@H]1OC(C)=O)OC(C)=O` (stereo partly specified), the inhibition in assay [1] is -6.05%.
Still for that read-out and setting: under `CCC(=O)CC[C@H](O)/C=C/[C@@H]1[C@@H](C/C=C\CCCC(=O)OC)[C@@H](O)C[C@H]1OC(C)=O` stands 21.9%.
In the case of `CCCCC[C@@H](/C=C/[C@@H]1[C@@H](CCCCCCC(=O)OC)[C@@H](O)C[C@H]1OC(C)=O)OC(C)=O`, the inhibition in assay [1] worked out at 41.7%.
With `CCCCC[C@@H](/C=C/[C@@H]1[C@@H](C/C=C\CCCC(=O)OC)[C@@H](O)C[C@H]1OC(C)=O)OC(C)=O`, in assay [1], the inhibition is 71.9%. The compound also yielded an IC50 in assay [2] of 5.5 µM.
Turning to `CCC(=O)CC[C@H](O)/C=C/[C@@H]1[C@@H](C/C=C\CCCC(=O)O)[C@@H](O)C[C@H]1O`, the inhibition in assay [1] came to 10.1%.
Still for that read-out and setting: under `CCC(CC[C@H](O)/C=C/[C@@H]1[C@@H](C/C=C\CCCC(=O)OC)[C@@H](OC(C)=O)C[C@H]1OC(C)=O)OC(C)=O` (stereo partly specified) stands 11.4%; under `CCC(CC[C@@H](/C=C/[C@@H]1[C@@H](C/C=C\CCCC(=O)OC)[C@@H](O)C[C@H]1OC(C)=O)OC(C)=O)OC(C)=O` (stereo partly specified), 38.7%.
Take `CCC(CC[C@@H](/C=C/[C@@H]1[C@@H](C/C=C\CCCC(=O)OC)[C@@H](OC(C)=O)C[C@H]1OC(C)=O)OC(C)=O)OC(C)=O` (stereo partly specified): in assay [1], the inhibition worked out at 66.5%. The same compound had an IC50 in assay [2] of 3.7 µM.
Consider `CCC(CC[C@@H](/C=C/[C@@H]1[C@@H](C/C=C\CCCC(=O)OC)[C@@H](OC(C)=O)C[C@H]1OC(C)=O)OC(=O)[C@](OC)(c1ccccc1)C(F)(F)F)OC(C)=O` (stereo partly specified), for which, in assay [1], the inhibition amounted to 28.4%.
For `CCC(CC[C@@H](/C=C/[C@@H]1[C@@H](C/C=C\CCCC(=O)OC)[C@@H](OC(=O)[C@](OC)(c2ccccc2)C(F)(F)F)C[C@H]1OC(C)=O)OC(=O)[C@](OC)(c1ccccc1)C(F)(F)F)OC(C)=O` (stereo partly specified), in assay [1], the inhibition amounted to 58%. In addition, 3.6 µM corresponded to half-maximal inhibition in assay [2] (IC50).
As to `CCC(=O)CC[C@H](O)/C=C/[C@@H]1[C@@H](C/C=C\CCCC(=O)O)[C@@H](O)C[C@H]1OC(C)=O`, the inhibition in assay [1] worked out at 26%.
In the case of `CCC(CC[C@@H](/C=C/[C@@H]1[C@@H](C/C=C\CCCC(=O)OC)[C@@H](OC(=O)[C@@](OC)(c2ccccc2)C(F)(F)F)C[C@H]1OC(C)=O)OC(=O)[C@@](OC)(c1ccccc1)C(F)(F)F)OC(C)=O` (stereo partly specified), in assay [1], the inhibition came to 51.1%. For the same compound, inhibition in assay [2] was half-maximal at 5.9 µM (IC50).
`CCC(CC[C@H](O)/C=C/[C@@H]1[C@@H](C/C=C\CCCC(=O)O)[C@@H](O)C[C@H]1OC(C)=O)OC(C)=O` (stereo partly specified): the inhibition in assay [1] is 3.12%.
For `CCCCC[C@@H](/C=C/[C@@H]1[C@@H](C/C=C\CCCC(=O)OC)[C@@H](OC(C)=O)C[C@H]1OC(C)=O)OC(C)=O`, the inhibition in assay [1] amounted to 94.6%. For the same compound, inhibition in assay [2] was half-maximal at 1.4 µM (IC50).
In the case of `CCC(=O)CC[C@@H](/C=C/[C@@H]1[C@@H](C/C=C\CCCC(=O)OC)[C@@H](OC(C)=O)C[C@H]1OC(C)=O)OC(C)=O`, the inhibition in assay [1] amounted to 65%. Further, half-maximal inhibition in assay [2] (IC50) required 10.6 µM.
For `CCCCC[C@@H](/C=C/[C@@H]1[C@@H](C/C=C\CCCC(=O)OC)[C@@H](OC(C)=O)C[C@H]1O)OC(C)=O`, the inhibition in assay [1] was 74.7%. In assay [2], this compound showed an IC50 of 4.7 µM.
The matching figures for `CCC(=O)CC[C@@H](/C=C/[C@@H]1[C@@H](C/C=C\CCCC(=O)O)[C@@H](O)C[C@H]1OC(C)=O)OC(C)=O`: 50.4% and 16.9 µM.
For the compound `CCC(CC[C@@H](/C=C/[C@@H]1[C@@H](C/C=C\CCCC(=O)OC)[C@@H](OC(C)=O)C[C@H]1OC(C)=O)OC(=O)[C@@](OC)(c1ccccc1)C(F)(F)F)OC(C)=O` (stereo partly specified), the inhibition in assay [1] is 15.1%.

Broadly, the inhibition is the relative decrease from the control value, in per cent. What is called IC50 is the concentration that inhibits the measured activity by half. Higher therefore signals weaker potency in that assay.
